Results published in ChEMBL document CHEMBL1150775, “Synthesis and evaluation of estrogen agonism of diaryl 4,5-dihydroisoxazoles, 3-hydroxyketones, 3-methoxyketones, and 1,3-diketones: a compound set forming a 4D molecular library” (J Med Chem, 2008).
Where “and” joins values, the source holds several entries; their conditions need not be identical. Equal values may be shown once.

Tests used:
[1] = biological target: T1, Estrogen receptor (Homo sapiens) (UniProt P03372); test: Activation of human estrogen receptor alpha expressed in HEK293 cells at 10 uM by beta-galactosidase reporter gene assay relative to 3,17 beta-estradiol; assay type: cell-based
T1 sequence (whole entry): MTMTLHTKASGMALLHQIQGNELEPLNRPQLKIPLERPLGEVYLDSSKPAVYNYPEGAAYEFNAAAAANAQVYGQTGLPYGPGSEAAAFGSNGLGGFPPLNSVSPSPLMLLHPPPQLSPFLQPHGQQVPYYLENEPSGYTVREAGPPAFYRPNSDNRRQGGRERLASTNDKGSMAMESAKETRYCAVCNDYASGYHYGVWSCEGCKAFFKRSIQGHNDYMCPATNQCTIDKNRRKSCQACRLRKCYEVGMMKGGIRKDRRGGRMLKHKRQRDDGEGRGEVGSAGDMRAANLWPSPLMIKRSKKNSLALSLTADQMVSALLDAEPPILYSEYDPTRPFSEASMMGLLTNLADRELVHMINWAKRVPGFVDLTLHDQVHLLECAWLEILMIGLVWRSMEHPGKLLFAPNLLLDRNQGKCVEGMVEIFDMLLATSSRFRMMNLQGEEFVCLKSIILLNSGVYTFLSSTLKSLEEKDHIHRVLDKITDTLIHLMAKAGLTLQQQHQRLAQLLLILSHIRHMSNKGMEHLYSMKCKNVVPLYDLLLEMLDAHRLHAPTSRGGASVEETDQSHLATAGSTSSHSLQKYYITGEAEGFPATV
How it was run: (§1)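 HEK293 cells seeded a day ahead in phenol-free DMEM with 5% delipidated FBS. Calcium phosphate transfection for 4 h with 5 ng ERα or ERβ expression vector, 75 ng pERE2TATA-LUC reporter and 20 ng pCMVβ control. Test compound at 10 µM (vehicle 0.1% v/v) for 24 h. Luciferase normalized to β-galactosidase. Activity = 100% × (test − vehicle)/(10 nM E2 − vehicle). Mean of ≥3 independent transfections.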

[2] = biological target: Estrogen receptor beta (Homo sapiens) (UniProt Q92731); test: Activation of human estrogen receptor beta expressed in HEK293 cells at 10 uM beta-galactosidase reporter gene assay relative to 3,17-beta-estradiol; assay type: cell-based; how it was run: as §1
Chain of Estrogen receptor beta (Homo sapiens) (Q92731 whole entry): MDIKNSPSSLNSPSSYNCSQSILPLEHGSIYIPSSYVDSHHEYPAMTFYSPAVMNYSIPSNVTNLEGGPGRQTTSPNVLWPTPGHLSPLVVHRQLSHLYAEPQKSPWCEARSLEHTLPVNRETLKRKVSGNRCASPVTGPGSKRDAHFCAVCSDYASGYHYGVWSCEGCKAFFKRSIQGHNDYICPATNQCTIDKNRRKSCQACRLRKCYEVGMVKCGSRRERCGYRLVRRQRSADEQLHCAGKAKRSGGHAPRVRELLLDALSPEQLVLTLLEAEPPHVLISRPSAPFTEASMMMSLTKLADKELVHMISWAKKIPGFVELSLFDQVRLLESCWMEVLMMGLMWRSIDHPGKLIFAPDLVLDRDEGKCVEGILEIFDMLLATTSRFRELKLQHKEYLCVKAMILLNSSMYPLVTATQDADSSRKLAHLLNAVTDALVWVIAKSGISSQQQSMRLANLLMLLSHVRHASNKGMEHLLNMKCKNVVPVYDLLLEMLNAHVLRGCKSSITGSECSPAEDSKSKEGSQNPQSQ

| SMILES | Activity [1] | Activity [2] |
| --- | --- | --- |
| COc1ccc(CC2CC(CCc3ccccc3)=NO2)cc1 (single isomer, unassigned; 50a) | 0.8% | 10.6% |
| COC(CC(=O)c1ccccc1)Cc1ccccc1 (configuration not stated) | 0.3% | 18.4% |
| c1ccc(CCC2=NOC(c3ccccc3)C2)cc1 (single isomer, unassigned; 12a) | 16.4% | 9.8% |
| COc1ccccc1CC(CC(=O)Cc1ccc2ccccc2c1)OC (configuration not stated) | 0.2% | 0.1% |
| O=C(CCCc1ccccc1)CC(=O)Cc1ccccc1 | 27.7% | 4.2% |
| Oc1ccc(CCC2=NOC(Cc3ccc(O)cc3)C2)cc1 (configuration not stated) | 81.4% and 76.2% | 4.1% and 12% |
| COc1ccc(CC(CC(=O)CCc2ccccc2)OC)cc1 (configuration not stated) | 28.5% | 4% |
| c1ccc(CCC2=NOC(Cc3ccc4ccccc4c3)C2)cc1 (single isomer, unassigned; 53a) | 22.3% | 8.2% |
| c1ccc(CCC2=NOC(Cc3cccc4ccccc34)C2)cc1 (single isomer, unassigned; 52b) | 17.2% | 6.5% |
| COC(CC(=O)CCc1ccccc1)Cc1ccc(F)cc1 (configuration not stated) | 33.1% | 11.2% |
| Oc1ccccc1CCC1=NOC(Cc2ccc(F)cc2)C1 (single isomer, unassigned; 73a) | 82% | 3.4% |
| COC(CC(=O)CCc1ccccc1)Cc1ccccc1 (configuration not stated) | 9.9% | 1.3% |
| CS(C)=C(C(=O)CCCc1ccccc1)C(=O)c1ccccc1 | -6% | 0% |
| CS(C)=C(C(=O)Cc1ccccc1)C(=O)c1ccccc1 | -1.2% | 5.8% |
| O=C(Cc1ccccc1)CC(O)CCc1ccccc1 (configuration not stated) | 4.3% | 0.2% |
| c1ccc(CCC2=NOC(c3ccccc3)C2)cc1 (single isomer, unassigned; 12b) | 11.2% | 8.1% |
| Oc1cccc(CCC2=NOC(Cc3ccccc3)C2)c1 (configuration not stated) | 15.7% | -2.5% |
| COC(CC(=O)Cc1ccc(F)cc1)Cc1cccc2ccccc12 (single isomer, unassigned; 62b) | 4.5% | -0.5% |
| COC(CC(=O)Cc1cccc2ccccc12)Cc1cccc2ccccc12 (single isomer, unassigned; 64a) | 5.6% | -0.5% |
| Oc1cccc(CCC2=NOC(Cc3ccccc3)C2)c1 (single isomer, unassigned) | 19.2% | 6.7% |
| O=C(CCc1ccccc1)CC(O)Cc1ccc(F)cc1 (configuration not stated) | 30.1% | 5.7% |
| c1ccc(CC2=NOC(Cc3ccccc3)C2)cc1 (single isomer, unassigned; 14b) | 0% | 0.3% |
| O=C(CCc1ccccc1)CC(O)Cc1cccc2ccccc12 (configuration not stated) | 12.1% | 1.7% |
| COC(CC(=O)CCc1ccccc1)Cc1ccc2ccccc2c1 (configuration not stated) | 30.4% | 12.4% |

| SMILES | Activity [1] | Activity [2] |
| --- | --- | --- |
| c1ccc(CCC2=NOC(Cc3cccc4ccccc34)C2)cc1 (single isomer, unassigned; 52a) | 34.1% | 10.5% |
| c1ccc(CCC2=NOC(CCc3ccccc3)C2)cc1 (single isomer, unassigned; 18a) | 3.4% | 0.2% |
| CS(C)=C(C(=O)Cc1ccccc1)C(=O)Cc1ccccc1 | 0.5% | -0.4% |
| O=C(CC(=O)Cc1ccccc1)Cc1ccccc1 | 4.3% | 0.1% |
| Oc1ccc(CCC2=NOC(Cc3ccccc3)C2)cc1 (configuration not stated) | 171% | 143% |
| O=C(CCc1ccccc1)CC(=O)CCc1ccccc1 | 0.6% | 0.3% |
| O=C(CCCc1ccccc1)CC(O)Cc1ccccc1 (configuration not stated) | 24.7% | 9.1% |
| Fc1ccc(CC2CC(CCc3ccccc3)=NO2)cc1 (configuration not stated) | 99.2% | 11.2% |
| O=C(CCCc1ccccc1)CC(=O)CCc1ccccc1 | 6.1% | -1.5% |
| Oc1ccccc1CCC1=NOC(Cc2ccc(F)cc2)C1 (single isomer, unassigned; 73b) | 11.1% | -2.4% |
| O=C(CCc1ccccc1)CC(O)c1ccccc1 (single isomer, unassigned; 23b) | 25.3% | 2.8% |
| c1ccc(CCC2CC(c3ccccc3)=NO2)cc1 (single isomer, unassigned; 10b) | 1.1% | -6% |
| Oc1ccc(CC2CC(CCc3ccccc3O)=NO2)cc1 (single isomer, unassigned; 75a) | 20.4% | 2.5% |
| Oc1ccc(CCC2=NOC(Cc3ccc(F)cc3)C2)cc1 (single isomer, unassigned) | 77.8% | 28.4% |
| O=C(CCc1ccccc1)CC(O)Cc1ccc2ccccc2c1 (single isomer, unassigned; 57b) | 20.1% | 20.1% |
| O=C(Cc1ccccc1)CC(O)c1ccccc1 (configuration not stated) | 0.8% | 1.6% |
| O=C(CCc1ccccc1)CC(O)Cc1ccccc1 (configuration not stated) | 12.8% | 0.4% |
| CS(C)=C(C(=O)CCc1ccccc1)C(=O)Cc1ccccc1 | 0.5% | -7.1% |
| COc1ccc(CC2CC(CCc3ccccc3)=NO2)cc1 (single isomer, unassigned; 50b) | 16.1% | 13.2% |
| c1ccc(CCCC2=NOC(c3ccccc3)C2)cc1 (configuration not stated) | – | 17.2% and -3.1% |
| COc1ccccc1CC(=O)CC(Cc1ccc2ccccc2c1)OC (single isomer, unassigned; 66b) | 4.3% | -0.5% |
| Oc1ccc(CCC2=NOC(Cc3ccc(F)cc3)C2)cc1 (configuration not stated) | 5.7% | 4.4% |
| Oc1ccc(CC2CC(CCc3ccccc3)=NO2)cc1 (single isomer, unassigned; 69a) | 34.2% | 9.1% |
| COC(CC(=O)Cc1ccccc1)Cc1ccccc1 (configuration not stated) | 1.4% | 0.3% |

| SMILES | Activity [1] | Activity [2] |
| --- | --- | --- |
| Oc1ccc(CC2CC(CCc3ccccc3O)=NO2)cc1 (single isomer, unassigned; 75b) | 6.2% | 0.6% |
| O=C(CCCc1ccccc1)CC(O)CCc1ccccc1 (configuration not stated) | 2.2% | -7.1% |
| Oc1ccc(CC2CC(CCc3ccccc3)=NO2)cc1 (single isomer, unassigned; 69b) | 105% | 42.4% |
| c1ccc(CC2=NOC(Cc3ccccc3)C2)cc1 (single isomer, unassigned; 14a) | -1.3% | -0.2% |
| COc1ccc(CC(O)CC(=O)CCc2ccccc2)cc1 (single isomer, unassigned; 54a) | 1.6% | -0.8% |
| c1ccc(CCC2=NOC(Cc3ccccc3)C2)cc1 (single isomer, unassigned) | 68.4% | 1.1% |
| COC(CCc1ccccc1)CC(=O)CCc1ccccc1 (configuration not stated) | 14.5% | 19.5% |
| CS(C)=C(C(=O)CCCc1ccccc1)C(=O)Cc1ccccc1 | 3.7% | -1.7% |
| Oc1ccccc1CCC1=NOC(Cc2ccccc2)C1 (configuration not stated) | 111% | 18.4% |
| c1ccc(CCCC2=NOC(Cc3ccccc3)C2)cc1 (single isomer, unassigned) | 28.1% | 5.1% |
| COc1ccccc1CC(=O)CC(Cc1cccc2ccccc12)OC (single isomer, unassigned; 63b) | 0.6% | -0.2% |
| COC(CC(=O)Cc1ccccc1)c1ccccc1 (configuration not stated) | 4.9% | -1.2% |
| COC(CC(=O)Cc1ccc(F)cc1)Cc1cccc2ccccc12 (single isomer, unassigned; 62a) | 0.2% | -0.6% |
| O=C(CCc1ccccc1)CC(O)c1ccccc1 (single isomer, unassigned; 23a) | 78.8% | 20.5% |
| CS(C)=C(C(=O)CCc1ccccc1)C(=O)CCc1ccccc1 | 1% | 0.3% |
| COC(CC(=O)CCCc1ccccc1)Cc1ccccc1 (configuration not stated) | 24.5% | 30.4% |
| c1ccc(CC2CC(c3ccccc3)=NO2)cc1 (configuration not stated) | – | 12.8% and 6.6% |
| O=C(CC(O)CCc1ccccc1)c1ccccc1 (configuration not stated) | 13% | 15.4% |
| O=C(CC(O)Cc1ccccc1)c1ccccc1 (configuration not stated) | 5.3% | 16.9% |
| COC(CCc1ccccc1)CC(=O)CCCc1ccccc1 (configuration not stated) | 3.1% | -14.6% |
| O=C(CCCc1ccccc1)CC(O)c1ccccc1 (single isomer, unassigned; 24b) | 59.3% | 28.2% |
| CS(C)=C(C(=O)CCCc1ccccc1)C(=O)CCc1ccccc1 | 0.6% | -4.6% |
| COC(CCc1ccccc1)CC(=O)Cc1ccccc1 (configuration not stated) | 12% | 0.2% |
| COc1ccc(CC(O)CC(=O)CCc2ccccc2)cc1 (single isomer, unassigned; 54b) | 1.3% | 1.2% |
